Measured values as given in ChEMBL document CHEMBL1151173, “Sesquiterpene lactones from Montanoa hibiscifolia that inhibit the transcription factor NF-kappa B” (J Nat Prod, 2004).

Tests used:
RAW264.7 [1] = assay: Cytotoxicity against mouse RAW264.7 cells by trypan blue exclusion method; type: cell-based
RAW264.7 [2] = assay: Inhibition of NF-kappaB binding to DNA in LPS-stimulated mouse RAW264.7 cells pretreated for 1 hr before LPS stimulation
Jurkat = assay: Inhibition of NF-kappaB binding to DNA in TNF-alpha-stimulated human Jurkat T cells pretreated for 1 hr before TNFalpha stimulation; type: cell-based
In short: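 Jurkat T cells (RPMI 1640, 10% FCS, penicillin/streptomycin) were pretreated 1 h with compound at various concentrations, then stimulated 1 h with 200 U/mL TNF-α. High-salt detergent total extracts (10-20 µg protein) were incubated 25 min at room temperature with poly(dI-dC), BSA and a 33P-labeled NF-κB oligonucleotide. The EMSA value is the lowest concentration giving complete inhibition of DNA binding. Run in duplicate.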

For `C=C1C(=O)O[C@H]2/C=C(\C)CC/C=C(/C)C(=O)[C@H](OC(=O)[C@@]3(C)O[C@H]3C)[C@@H]12`, the Activity (RAW264.7 [1]) was “Non-toxic”, the Activity (RAW264.7 [2]) was 20 µM and the Lowest concentration giving complete inhibition of NF-kappaB DNA binding (Jurkat) was 50 µM.
For `C=C1C(=O)O[C@H]2/C=C(\C)CC/C=C(/C)[C@@H](OC(=O)/C(C)=C/C)[C@H](O)[C@@H]12`, the Activity (RAW264.7 [1]) was “Non-toxic”, the Activity (RAW264.7 [2]) was 20 µM and the Lowest concentration giving complete inhibition of NF-kappaB DNA binding (Jurkat) was 100 µM.
In the case of `C=C1CCC=C(C)[C@@]2(O)[C@H](OC(=O)[C@]3(C)O[C@@H]3C)[C@@H]3[C@@H](OC(=O)[C@@H]3C)[C@H]12`, the Lowest concentration giving complete inhibition of NF-kappaB DNA binding (Jurkat) was 200 µM.
For `C=C1C(=O)O[C@@H]2C3O[C@]3(C)CC/C=C(\C)CC[C@@H]12` (stereo partly specified), the Lowest concentration giving complete inhibition of NF-kappaB DNA binding (Jurkat) was 20 µM.
For `C=C1C(=O)O[C@@H]2[C@H]1[C@@H](OC(=O)[C@]1(C)O[C@@H]1C)C(=O)[C@@]1(C)C=CC[C@@](C)(O)[C@@H]21`, the Activity (RAW264.7 [1]) was “Non-toxic”, the Activity (RAW264.7 [2]) was 10 µM and the Lowest concentration giving complete inhibition of NF-kappaB DNA binding (Jurkat) was 10 µM.
